Assays:
[1] = melting temperature; fluorescence melt of hairpins on a sequencing array, two-state fit, raised by 9.35 °C to match UV melts; conditions: sodium 0.088 M
Method in brief: (§1)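 Two-state fits, bootstrapped, provided melting temperature and folding enthalpy from Cy3 fluorescence normalised to pre-quench Cy3 and to control constructs. Library hairpins with annealed Cy3 and quencher oligos were imaged on a sequenced MiSeq flow cell in 50 mM Na-HEPES pH 8.0, 25 mM NaCl, at 2.5 °C intervals up to 60 °C. Four replicates were combined with inverse-variance weighting. A 9.35 °C upward shift was applied to fitted temperatures to match UV melts.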

[2] = folding enthalpy; higher = less favourable; fluorescence melt of hairpins on a sequencing array, two-state fit; conditions: sodium 0.088 M
Method in brief: as §1

| Sequence | Tm [1] [°C] | folding enthalpy [2] [kcal/mol] |
| --- | --- | --- |
| GGATAGACGAAAGTCTCC (((..(((....)))))) | 33.6 | -14.6 |
| GGATAGGGAAACCTACCC ((.((((....)))).)) | 35.2 | -21.9 |
| GGATAGGGAAACCTATTC (.(((((....))))).) | 34.9 | -29.4 |
| GGATAGTCGAAAGACTCC (((..(((....)))))) | 33.1 | -13.6 |
| GGATATCCGAAAGGATCC (((..(((....)))))) | 32.3 | -11.4 |
| GGATATCGAAAGATCTCC (((.(((....))).))) | 39.1 | -30.9 |
| GGATATCGAAAGATGTCC (((.(((....))).))) | 52 | -38.9 |
| GGATATGGAAACACATCC ((((.((....)).)))) | 31.5 | -26.3 |
| GGATCACCGAAAGGTTCC (((..(((....)))))) | 30.3 | -13.1 |
| GGATCACGAAAGTGTCC (((.(((....)))))) | 49.8 | -25.4 |
| GGATCACGAAAGTGTTCC (((.(((....))).))) | 50.8 | -34.3 |
| GGATCAGGAAACTAATCC ((((.((....)).)))) | 26.2 | -12.9 |
| GGATCAGGAAACTGACCC ((.((((....)))).)) | 41.4 | -27.7 |
| GGATCAGGAAACTGATCC (((((((....))))))) | 64.5 | -44.2 |
| GGATCCCGAAAGGGTCC (((.(((....)))))) | 60.1 | -27.8 |
| GGATCCGAAAGGACGTCC ((((((....)))..))) | 31.9 | -13.8 |
| GGATCCGAAAGGACTTCC ((((((....)))..))) | 37.5 | -19.5 |
| GGATCCGAAAGGAGCTCC ((((((....)))..))) | 44.2 | -13.4 |
| GGATCCGAAAGGAGTCC ((((((....))).))) | 47.9 | -18.5 |
| GGATCCGGAAACAGATCC (((((.(....).))))) | 41.6 | -33.1 |
| GGATCGCCGAAAGGCTCC (((..(((....)))))) | 30.4 | -11 |
| GGATCGGGAAACTGGTCC (((.(.(....).).))) | 39.2 | -30.4 |
| GGATCTCCGAAAGGATCC (((..(((....)))))) | 42.1 | -23.8 |

| Sequence | Tm [1] [°C] | folding enthalpy [2] [kcal/mol] |
| --- | --- | --- |
| GGATCTCGAAAGAGCTCC (((.(((....))).))) | 44.5 | -31.7 |
| GGATCTCGAAAGAGTCC (((.(((....)))))) | 49.3 | -25.1 |
| GGATCTGCGAAAGCATCC (((..(((....)))))) | 35.2 | -14.9 |
| GGATCTGGAAACAGACCC ((.((((....)))).)) | 42 | -32.2 |
| GGATGACGAAAGTCCTCC (((.(((....))).))) | 47.1 | -31.5 |
| GGATGACGAAAGTCTTCC (((.(((....))).))) | 52.9 | -42.5 |
| GGATGAGGAAACCCATCC (((((.(....).))))) | 44.6 | -30.3 |
| GGATGAGGAAACTCACCC ((.((((....)))).)) | 39.6 | -22.3 |
| GGATGAGGAAACTCATTC (.(((((....))))).) | 41.6 | -23.7 |
| GGATGCGAAAGCATATCC ((((((....)))..))) | 43.8 | -14.9 |
| GGATGCGGAAACGCACCC ((.((((....)))).)) | 52.2 | -27.4 |
| GGATGCGGAAACGTGTCC (((..((....))..))) | 48.4 | -34.9 |
| GGATGGCCGAAAGGCTCC (((..(((....)))))) | 37.3 | -11.6 |
| GGATGGGAAACCATCC ((((((....)))))) | 59.2 | -37.3 |
| GGATGGGGAAACCTATCC ((((.((....)).)))) | 47.2 | -29.4 |
| GGATGTGGAAACACATTC (.(((((....))))).) | 47.6 | -25.7 |
| GGATTACGAAAGTACTCC (((.(((....))).))) | 41.1 | -27.9 |
| GGATTAGGAAACTGATCC ((((.((....)).)))) | 41.8 | -33.7 |
| GGATTCCCGAAAGGGTCC (((..(((....)))))) | 39.3 | -14.6 |
| GGATTCGAAAGAACATCC ((((((....)))..))) | 29.4 | -14.1 |
| GGATTCGAAAGAACCTCC ((((((....)))..))) | 37.8 | -16.7 |
| GGATTCGAAAGAAGATCC ((((((....)))..))) | 28.1 | -12.2 |
| GGATTCGAAAGAATCTCC ((((((....)))..))) | 43.8 | -14.2 |

| Sequence | Tm [1] [°C] | folding enthalpy [2] [kcal/mol] |
| --- | --- | --- |
| GGATTCGCGAAAGCGTCC (((..(((....)))))) | 29.5 | -10.7 |
| GGATTCGGAAACGAGTTC (.(.(((....))).).) | 28.7 | -18.1 |
| GGATTGAAAAATCC (((((....))))) | 44.5 | -21.7 |
| GGATTGGAAACAATCC ((((((....)))))) | 55.5 | -36.7 |
| GGATTTACGAAAGTATCC (((..(((....)))))) | 31 | -21 |
| GGATTTCGAAAGAATCC (((.(((....)))))) | 41.3 | -28.8 |
| GGATTTGGAAACAAATCC (((((((....))))))) | 58.2 | -44.3 |
| GGATTTGGAAACAAATTC (.(((((....))))).) | 40.1 | -28.1 |
| GGATTTTCGAAAGAATCC (((..(((....)))))) | 31.4 | -17.7 |
| GGCAAACGAAAGTTAGCC (((.(((....))).))) | 54.9 | -25.1 |
| GGCAAACGAAAGTTGCC (((.(((....)))))) | 59.6 | -33.3 |
| GGCAAAGAAATTTGCC ((((((....)))))) | 56 | -36.8 |
| GGCAACACGAAAGTGGCC (((..(((....)))))) | 52.6 | -37.4 |
| GGCAACCGAAAGGTGGCC (((.(((....))).))) | 67.7 | -35 |
| GGCAACGAAAGTTAAGCC ((((((....)))..))) | 45.7 | -24 |
| GGCAACGAAAGTTACGCC ((((((....)))..))) | 44.4 | -24.2 |
| GGCAACGAAAGTTATGCC ((((((....)))..))) | 46.3 | -24.2 |
| GGCAACGGAAACACTGCC ((((..(....)..)))) | 29.7 | -15 |
| GGCAACGGAAACATCGCC (((.(.(....).).))) | 24.5 | -16.7 |
| GGCAACGGAAACGTCGCC (((.(((....))).))) | 52.8 | -46.8 |
| GGCAAGCGAAAGCTGCC (((.(((....)))))) | 68.9 | -33.4 |
| GGCAAGGCGAAAGCCGCC (((..(((....)))))) | 59.6 | -13.6 |
